Compound activity as filed in PubChem.
Only some compounds are listed: those with a hit (about 1.5% of all), similar ones and a draw of the others.
Hck Nef HTS – inhibitors of Nef-activated human Hck kinase, primary screen, biochemical, Z-Lyte FRET, 384-well, Hck-YEEI; Tyrosine-protein kinase HCK (Homo sapiens), P08631; Recombinant Hck-YEEI plus Nef, Z-Lyte FRET kinase assay; inhibition, % at 20 µM; actives 0.68% (n = 220,000); AID 463187, 2010;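 active = Hck-Nef kinase inhibition above about 50%, limit read from the data; inactive = inhibition below that limit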
Target sequence (P08631 whole entry, looked up): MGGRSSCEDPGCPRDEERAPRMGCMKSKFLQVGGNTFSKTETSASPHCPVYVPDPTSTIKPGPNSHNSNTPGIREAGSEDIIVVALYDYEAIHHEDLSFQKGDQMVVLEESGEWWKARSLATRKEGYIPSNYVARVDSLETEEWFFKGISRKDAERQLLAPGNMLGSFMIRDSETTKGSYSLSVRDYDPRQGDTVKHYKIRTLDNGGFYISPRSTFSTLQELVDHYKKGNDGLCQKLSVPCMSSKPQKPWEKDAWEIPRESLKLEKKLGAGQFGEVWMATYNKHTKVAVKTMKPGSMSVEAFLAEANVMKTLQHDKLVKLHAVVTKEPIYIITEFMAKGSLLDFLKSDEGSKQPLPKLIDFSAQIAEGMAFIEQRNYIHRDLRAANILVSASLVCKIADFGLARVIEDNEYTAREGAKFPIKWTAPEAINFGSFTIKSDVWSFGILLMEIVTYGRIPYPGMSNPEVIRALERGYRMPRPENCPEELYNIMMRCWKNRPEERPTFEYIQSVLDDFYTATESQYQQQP
Runt-SMMHC FRET – inhibitors of RUNX1 Runt–CBFb-SMMHC binding, primary screen, biochemical, FRET, Cerulean-Runt, Venus-CBFb-SMMHC, uHTS; Runt-related transcription factor 1 (Homo sapiens) + Core-binding factor subunit beta …; Cerulean-Runt/Venus-CBFb-SMMHC FRET ratio 530/480, 1 h; inhibition, % at 20 µM; actives 0.74% (n = 220,000); AID 1434, 2008;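 active = mean inhibition across duplicate retests at 20 µM reaching about 50%, limit read from the data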;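 note: inhibitors lower the FRET ratio by blocking Runt binding to CBFb-SMMHC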
RanGTP-Imp inh – inhibitors of RanGTP-importin-beta interaction, primary screen, biochemical, FRET, CFP-Ran, YFP-importin-beta, homogeneous. inhibition, % (concentration not given with the values). actives 1.1% (n = 300,000). cell-free CFP-Ran/YFP-importin-beta FRET ratio. Ran GTPase (GTP-bound) - importin-beta complex;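 active = more than half of the replicate wells show a fall in the fluorescence ratio signal beyond about 16%, limit read from the data, passing the limit was not always enough; inconclusive = exactly half of the replicate wells pass the set limit; inactive = fewer than half of replicates pass the limit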
CaV13 FRET inh – Primary screen for inhibitors of IQ motif and Ca2+-dependent inactivation inhibitor domain binding in CACNA1D, Förster resonance energy transfer in living cells, …; HEK cells, CFP/YFP FRET ICDI-IQ, plate reader, 10 min; percent FRET-ratio fall versus neutral wells; inhibition, % at 12.3 µM; actives 0.098% (n = 340,000); AID 743397;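 active = mean replicate inhibition of at least 30% and at least 1% of replicates passing that level; inconclusive = only one of the two criteria is met; inactive = neither criterion is met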
Runt-CBFb FRET – inhibitors of RUNX1 Runt–CBFb binding, primary screen, biochemical, FRET, Cerulean-Runt, Venus-CBFb, uHTS. Runt-related transcription factor 1 (Homo sapiens) + Core-binding factor subunit beta …. Cerulean-Runt/Venus-CBFb FRET ratio 530/480, 1 h. inhibition, % at 20 µM. actives 0.46% (n = 220,000). AID 1496, 2009;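 active = inhibition over about 50% at 20 µM in the single-dose screen, limit read from the data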
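Schedule: protein complex preformed 1 h, compound exposure 1 h, room temperature, dark; test system: Cerulean-labeled Runt domain protein; amount: 100 nM per protein; buffer or medium: Tris 50 mM pH 7.5, KCl, K2SO4, 0.01% BSA; read-out: loss of energy transfer signal; detection: FRET fluorescence; controls: 5 µM unlabeled CBFb as full-inhibition high control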
A number is an active result; n = inactive; u = inconclusive; x = not tested or not shown; + = active, no number.

SMILES | Hck Nef HTS | Runt-SMMHC FRET | RanGTP-Imp inh | CaV13 FRET inh | Runt-CBFb FRET
CN1CCc2nc(NC(=O)COc3ccc(C#N)cc3)sc2C1 | n | 59 | 23 | n | n
COCCNC(=S)NN=C1CCCCC1 | n | n | n | n | n
CCOc1cc(-n2cnnn2)c(OCC)cc1NC(=O)c1cc2ccc(N(CC)CC)cc2oc1=O | n | x | x | x | x
O=C(c1ccco1)[C@@H]1[C@@H]2C(=O)N(c3ccccc3)C(=O)[C@@H]2C2c3ccccc3C=CN21 (stereo partly specified) | n | n | 28 | n | n
CCOC(=O)Cc1csc(NS(=O)(=O)c2ccc(Br)cc2)n1 | n | n | 37 | n | n
CC(C(=O)N1CCCC1)N1CCN(S(=O)(=O)c2ccccc2)CC1 (stereo unspecified) | x | x | x | n | x
Cc1ccccc1-c1ccc(/C=C2/SC(N3CCOCC3)=NC2=O)o1 | n | n | 20 | n | n
C=C(C)CSc1nnc(-c2ccc(OC)cc2)n1N | n | n | n | n | n
CC1(C)Cc2nc(N3CCOCC3)c(C#N)cc2CO1 | n | n | n | n | n
O=C(CSC1=NS(=O)(=O)c2cc(F)ccc2N1)Nc1ccccc1 | x | x | n | n | x
CCCNC(=O)Cn1sc2nc(C)cc(C)c2c1=O | n | 60.5 | n | n | n
Cc1csc(NC(=O)C2CSC3(C)CCC(=O)N23)n1 (stereo unspecified) | x | x | n | n | x
C=CCn1c(=N)c(C(=O)OCC)cc2c(=O)n3cc(C)ccc3nc21 | x | n | x | x | n
Cc1ccc(S(=O)(=O)c2cc3c(=O)n4ccccc4nc3n(CCCN3CCOCC3)c2=N)cc1C | x | x | 135 | n | x
COCCNC(=O)Cn1cc(/C=C(\C#N)C(=O)NC2CCCC2)c2ccccc21 | x | x | 52 | n | x
O=c1[nH]c2ccccc2nc1/C=C/c1ccc(F)cc1 | n | n | 38 | n | n
COc1cc(SSc2cc(OC)cc([N+](=O)[O-])c2N)c(N)c([N+](=O)[O-])c1 | n | 64 | n | n | n
CC1CCCN(S(=O)(=O)c2ccc(C(=O)Nc3sc4c(c3C(N)=O)CCN(C)C4)cc2)C1 (stereo unspecified) | x | x | 29 | n | x
CCOc1ccc2nc(SCC(=O)N3c4ccccc4Sc4ccccc43)c(C#N)cc2c1 | n | n | u | n | n
O=C(Oc1ccccc1OC(=O)N1CCOCC1)N1CCOCC1 | n | n | n | n | n
COc1cc(/C=C(/C#N)c2nc3ccccc3[nH]2)ccc1OC(=O)c1ccco1 | n | n | 28 | n | n
Cc1sc2ncn(CC(=O)NCCCC(=O)N3CCN(c4ccccc4)CC3)c(=O)c2c1C | n | n | n | n | 55
Cc1cc(N)c(NC2=CC(=O)CC(C)(C)C2)cc1C | n | n | 22 | n | n
COc1cc2ncnc(NCc3cccc(Cl)c3)c2cc1OC | 65 | n | n | n | n
CCC(=O)Nc1cc(C)c(NC(=O)CCc2ccccc2)cn1 | n | 88.8 | 39.6 | n | n
SMILES | Hck Nef HTS | Runt-SMMHC FRET | RanGTP-Imp inh | CaV13 FRET inh | Runt-CBFb FRET
Cc1ccc(-n2nc3c(=O)n(CC(=O)NCc4ccccc4)nc(C)c3c2C)cc1 | x | x | n | n | x
CCCCc1nn2c(N)c(/C=C3\C=Nc4ccccc43)c(=O)nc2s1 | n | n | n | n | n
CCOC(=O)c1c(NC(N)=O)sc(C)c1C | n | n | n | n | n
COc1cc(/C=C(\C#N)C(=O)Nc2cccc3ncccc23)ccc1O | n | 92 | 63 | x | 84
N#Cc1c(-c2ccc(Cl)cc2)c2c([nH]c1=O)-c1ccccc1OC2 | n | 81.5 | 67.9 | n | 88.8
CCOC(=O)c1nnc(-c2ccccc2)[nH]c1=O | n | n | n | n | n
COC(=O)c1ccccc1NC(=S)NC(=O)c1ccccc1 | n | n | n | n | n
CCCn1c(C)cc(C(=O)CN2C(=O)c3cccc(N)c3C2=O)c1C | n | 57.2 | x | x | n
Cc1ccc(Nc2nc3ccccc3nc2-n2nc(C)cc2C)cc1 | n | n | 31 | n | n
CCN(c1ccccc1)S(=O)(=O)c1cc(CN2C(=O)c3cccnc3C2=O)ccc1OC | x | x | n | n | x
Cc1ccc(-c2nc3ccsc3c(=O)[nH]2)cc1 | n | n | n | 60 | n
COCCCn1c(=N)c(C(N)=S)cc2c(=O)n3cccc(C)c3nc21 | x | x | + | n | x
CC(C)[C@H](NC(=O)OCc1ccccc1)C(=O)OCc1cc(=O)oc2cc(O)ccc12 | x | x | n | n | x
CC(=O)c1cccc(S(=O)(=O)Nc2c(C)nn(C)c2C)c1 | x | x | x | n | x
Cc1cc(F)ccc1NC(=O)c1cc(S(=O)(=O)N2CCOCC2)cn1C | x | x | n | n | x
O=C(c1cccs1)N1C[C@H](n2cc(-c3ccc(F)cc3)nn2)[C@@H](O)C[C@@H]1c1ccc(Cl)cc1 | x | x | x | n | x
O=C(NC(C(=O)N/N=C/c1ccccc1)c1n[nH]c(=O)c2ccccc12)c1ccccc1 (stereo unspecified) | n | n | n | n | n
COc1ccc(CCNC(=O)c2coc3ccccc3c2=O)cc1 | x | x | n | n | x
Cc1cccc(NC(=O)CSc2cc(C)c(C#N)c3nc4ccccc4n23)c1 | n | 80 | n | n | n
CN1C(=S)SC(N(O)C(=O)Nc2ccccc2)C1(C)C (stereo unspecified) | n | n | n | n | n
CC(Nc1ncnc2sccc12)c1ccccc1 (stereo unspecified) | x | x | 28 | n | x
CCOC(=O)N1CCC(NC(=O)c2cc(C(=O)Nc3ccc(OCC)cc3)ccc2CO)CC1 | n | n | n | x | n
CCN(CC)CCCNc1nc(C)cc(COC)c1C#N | n | n | n | 45 | n
O=c1[nH]c(=O)c2nc(-c3ccc(Cl)cc3)cnc2[nH]1 | n | x | 94 | 100 | n
COCCn1c(C)cc(C(=O)CSc2n[nH]c(N)n2)c1C | n | n | n | n | n
SMILES | Hck Nef HTS | Runt-SMMHC FRET | RanGTP-Imp inh | CaV13 FRET inh | Runt-CBFb FRET
O=C(Nc1ccc(N2CCOCC2)cc1N1CCOCC1)c1ccc([N+](=O)[O-])cc1 | n | n | n | x | n
COc1ccc2c(c1)C(c1ccc(C)o1)=NNC(c1ccccc1)=N2 | n | n | n | n | n
COC(=O)c1ccccc1NC(=O)c1ccc(-c2ccc(Br)cc2)o1 | n | n | n | n | n
Cc1ccc(S(=O)(=O)c2c(N)n(CCCO)c3nc4ccccc4nc23)cc1 | 81.3 | n | n | x | n
O=C1c2ccccc2NC(c2ccc(-c3ccccc3F)o2)N1O (stereo unspecified) | x | x | x | n | x
CN(CC(=O)Nc1cccc(F)c1)CC(=O)Nc1ccc(Cl)cc1[N+](=O)[O-] | n | n | n | n | n
CC(=O)Nc1sc2c(c1C#N)CCN(Cc1ccccc1)C2 | x | x | 75 | n | x
